Experimental data reported in ChEMBL document CHEMBL4024792, “(N-Hydroxycarbonylbenylamino)quinolines as Selective Histone Deacetylase 6 Inhibitors Suppress Growth of Multiple Myeloma in Vitro and in Vivo” (J Med Chem, 2018).
Calls of active or inactive are those of the source. The rule behind the calls is not given here.

Legend:
RPMI-8226 [1] = assay: Cell cycle arrest in human RPMI8226 cells assessed as accumulation at S phase at 5 uM after 24 hrs by propidium iodide staining based flow cytometry (reference value: 19.53%); assay type: functional
U-266 [2] = assay: Cell cycle arrest in human U266 cells assessed as accumulation at sub-G1 phase at 5 uM after 24 hrs by propidium iodide staining based flow cytometry (reference value: 10.76%); assay type: functional
U-266 [3] = assay: Cell cycle arrest in human U266 cells assessed as accumulation at G0/G1 phase at 5 uM after 24 hrs by propidium iodide staining based flow cytometry (reference value: 40.29%); assay type: functional
NCI-H929 [4] = assay: Cell cycle arrest in human NCI-H929 cells assessed as accumulation at sub-G1 phase at 5 uM after 24 hrs by propidium iodide staining based flow cytometry (reference value: 5.59%); assay type: functional
NCI-H929 [5] = assay: Cell cycle arrest in human NCI-H929 cells assessed as accumulation at S phase at 5 uM after 24 hrs by propidium iodide staining based flow cytometry (reference value: 13.5%); assay type: functional
RPMI-8226 [6] = assay: Cell cycle arrest in human RPMI8226 cells assessed as accumulation at sub-G1 phase at 5 uM after 24 hrs in presence of bortezomib by propidium iodide staining based flow cytometry (reference value: 12.25%); assay type: functional
RPMI-8226 [7] = assay: Cell cycle arrest in human RPMI8226 cells assessed as accumulation at G2/M phase at 5 uM after 24 hrs in presence of bortezomib by propidium iodide staining based flow cytometry (reference value: 23.94%); assay type: functional
U-266 [8] = assay: Cell cycle arrest in human U266 cells assessed as accumulation at sub-G1 phase at 5 uM after 24 hrs in presence of bortezomib by propidium iodide staining based flow cytometry (reference value: 10.76%); assay type: functional
U-266 [9] = assay: Cell cycle arrest in human U266 cells assessed as accumulation at G0/G1 phase at 5 uM after 24 hrs in presence of bortezomib by propidium iodide staining based flow cytometry (reference value: 40.29%); assay type: functional
U-266 [10] = assay: Cell cycle arrest in human U266 cells assessed as accumulation at G2/M phase at 5 uM after 24 hrs in presence of bortezomib by propidium iodide staining based flow cytometry (reference value: 35.13%); assay type: functional
NCI-H929 [11] = assay: Cell cycle arrest in human NCI-H929 cells assessed as accumulation at S phase at 5 uM after 24 hrs in presence of bortezomib by propidium iodide staining based flow cytometry (reference value: 13.5%); assay type: functional
NCI-H929 [12] = assay: Cell cycle arrest in human NCI-H929 cells assessed as accumulation at G2/M phase at 5 uM after 24 hrs in presence of bortezomib by propidium iodide staining based flow cytometry (reference value: 31.63%); assay type: functional
RPMI-8226 [13] = assay: Induction of apoptosis in human RPMI8226 cells at 5 uM after 24 hrs by Annexin V/propidium iodide staining based flow cytometry; assay type: functional, cell-based
U-266 [14] = assay: Induction of apoptosis in human U266 cells at 5 uM after 24 hrs by Annexin V/propidium iodide staining based flow cytometry; assay type: functional, cell-based
NCI-H929 [15] = assay: Induction of apoptosis in human NCI-H929 cells at 5 uM after 24 hrs in presence of bortezomib by Annexin V/propidium iodide staining based flow cytometry; assay type: functional, cell-based
U-266 [16] = assay: Induction of apoptosis in human U266 cells at 5 uM after 24 hrs in presence of bortezomib by Annexin V/propidium iodide staining based flow cytometry; assay type: functional, cell-based
RPMI-8226 [17] = assay: Antitumor activity against human RPMI8226 cells xenografted in nude mouse assessed as tumor growth inhibition at 30 mg/kg, iv or ip administered for 5 days followed by 2 days off for 35 days relative to control; assay type: functional; conditions: read-out: TGI
Outline: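 RPMI 8226 cells (1 × 10^7) implanted s.c. in eight-week-old male nude mice. At mean tumor volume 200 mm3, mice randomized into four groups (n = 8). Caliper measurement every 3–4 days, volume L×W²/2. %TGI computed from treated versus control volume changes relative to time 0.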

[18] = Stability in Sprague-Dawley rat hepatocytes assessed as parent compound remaining at 10 uM after 60 mins by LC-MS/MS analysis; assay type: ADME, cell-based, Hepatocyte; conditions: read-out: Stability
Outline: (§1)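 Cryopreserved hepatocytes (Sprague-Dawley rat, beagle dog, human) incubated with compound at 10 µM, 37 °C, for up to 4 h. About 0.5×10^6 cells/well for rat and dog, 0.24×10^6 for human.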

[19] = Stability in beagle dog hepatocytes assessed as parent compound remaining at 10 uM after 60 mins by LC-MS/MS analysis; assay type: ADME, cell-based, Canis lupus familiaris, Hepatocyte; conditions: read-out: Stability; outline: as §1
[20] = Stability in human hepatocytes assessed as parent compound remaining at 10 uM after 60 mins by LC-MS/MS analysis; assay type: ADME, cell-based, Hepatocyte; conditions: read-out: Stability; outline: as §1
[21] = Half life in Sprague-Dawley rat hepatocytes at 10 uM by LC-MS/MS analysis; assay type: ADME, cell-based, Hepatocyte
Outline: (§2)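 Substrate depletion in cryopreserved hepatocytes (male SD rat, male beagle dog, human). Compound at 10 µM incubated at 37 °C for up to 4 h. Cell density approximately 0.5 × 10^6 hepatocytes/well for rat and dog, 0.24 × 10^6/well for human. Half-life and CLint derived from depletion; % remaining at 60 min also reported.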

[22] = Half life in human hepatocytes at 10 uM by LC-MS/MS analysis; assay type: ADME, cell-based, Hepatocyte; outline: as §2
[23] = Intrinsic clearance in Sprague-Dawley rat hepatocytes at 10 uM by LC-MS/MS analysis; assay type: ADME, cell-based, Hepatocyte; conditions: read-out: CLH; outline: as §1
[24] = Intrinsic clearance in beagle dog hepatocytes at 10 uM by LC-MS/MS analysis; assay type: ADME, cell-based, Canis lupus familiaris, Hepatocyte; conditions: read-out: CLH; outline: as §1
[25] = Intrinsic clearance in human hepatocytes at 10 uM by LC-MS/MS analysis; assay type: ADME, cell-based, Hepatocyte; conditions: read-out: CLH; outline: as §1
[26] = Apparent permeability from apical to basolateral side in human Caco2 cells at 10 uM after 2 hrs by LC-MS/MS analysis; assay type: ADME, cell-based; conditions: Caco-2
Outline: (§3)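 Caco-2 cells seeded at 8.4 × 10^4 cells/cm2 on polycarbonate inserts for 21 days. For A→B, donor was apical (HBSS/MES pH 6.5, 10 µM compound) and receiver basolateral (HBSS/HEPES pH 7.4). For B→A, donor was basolateral (HBSS/HEPES pH 7.4, 10 µM) and receiver apical (HBSS/MES pH 6.5). Incubated at 37 °C for 2 h. Receiver sampled at 30, 60, 90 and 120 min, donor at 0 and 120 min.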

[27] = Apparent permeability from basolateral to apical side in human Caco2 cells at 10 uM after 2 hrs by LC-MS/MS analysis; assay type: ADME, cell-based; conditions: Caco-2; outline: as §3
Salmonella typhimurium [28] = assay: Mutagenicity in Salmonella typhimurium TA98 assessed as increase in number of revertant colonies at 3 to 3000 ug/plate in absence of S9 fraction by Ames test; assay type: toxicity; conditions: salmonella enterica subsp. enterica serovar typhimurium
Outline: (§4)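 Ames test, TA98 and TA100. Overnight broth cultures preincubated 20 min at 35-37 °C with compound (DMSO stock) plus Aroclor 1254-induced rat liver S9 mix or PBS, then plated in top agar with 0.05 mM histidine/biotin. Final 3-3000 µg/plate; revertants counted after 72 h at 37 °C. ≥3-fold over vehicle = mutagenic; ≤50% = cytotoxic.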

Salmonella typhimurium [29] = assay: Mutagenicity in Salmonella typhimurium TA100 assessed as increase in number of revertant colonies at 3 to 3000 ug/plate in presence of S9 fraction by Ames test; assay type: toxicity; conditions: salmonella enterica subsp. enterica serovar typhimurium; outline: as §4
Salmonella typhimurium [30] = assay: Mutagenicity in Salmonella typhimurium TA100 assessed as increase in number of revertant colonies at 3 to 3000 ug/plate in absence of S9 fraction by Ames test; assay type: toxicity; conditions: salmonella enterica subsp. enterica serovar typhimurium; outline: as §4

- remaining at 1 h, 10 µM [18]: 28.4%
- remaining at 1 h, 10 µM [19]: 70.6%
- remaining at 1 h, 10 µM [20]: 86.4%
- half-life at 10 µM [21]: 0.93 h
- half-life at 10 µM [22]: 4 h
- CLint scaled at 10 µM [23]: 151 mL/min/kg
- CLint scaled at 10 µM [24]: 39.6 mL/min/kg
- CLint scaled at 10 µM [25]: 32.5 mL/min/kg
- Papp A→B at 2 h, 10 µM [26]: 24 ×10⁻⁶ cm/s
- Papp B→A at 2 h, 10 µM [27]: 20.1 ×10⁻⁶ cm/s
SMILES: O=C(NO)c1ccc(CNc2cccc3cccnc23)cc1
- Activity (RPMI-8226 [1]): 15.19%
- Activity (U-266 [2]): 17.82%
- Activity (U-266 [3]): 52.88%
- Activity (NCI-H929 [4]): 24.71%
- Activity (NCI-H929 [5]): 8.55%
- Activity (RPMI-8226 [6]): 84.18%
- Activity (RPMI-8226 [7]): 2.33%
- Activity (U-266 [8]): 45.29%
- Activity (U-266 [9]): 25.75%
- Activity (U-266 [10]): 21.52%
- Activity (NCI-H929 [11]): 8.6%
- Activity (NCI-H929 [12]): 1.73%
- Activity (RPMI-8226 [13]): Active
- Activity (U-266 [14]): Active
- Activity (NCI-H929 [15]): Active
- Activity (U-266 [16]): Active
- inhibition in vivo at 30 mg/kg (RPMI-8226 [17]): 60.4%
- Activity (Salmonella typhimurium [28]): Non-Toxic
- Activity (Salmonella typhimurium [29]): Non-Toxic
- Activity (Salmonella typhimurium [30]): Non-Toxic
